Measured values: ChEMBL document CHEMBL1135819, “N-[3-(1H-imidazol-4-ylmethyl)phenyl]ethanesulfonamide (ABT-866, 1),(1) a novel alpha(1)-adrenoceptor ligand with an enhanced in vitro and in vivo profile relative to phenylpropanolamine and midodrine” (J Med Chem, 2002)
Calls of active or inactive are those of the source. No cut-off for these calls is given here.

Columns and labels:
Oryctolagus cuniculus = species on record: Oryctolagus cuniculus; experiment: In vitro percent efficacy of compound was tested in rabbit urethra; format: functional
Canis familiaris [1] = experiment: Dose corresponding to a 20 mmHg increase in mean arterial pressure (MAP) was determined in vivo in isoflurane anesthetized female beagles; format: functional, Canis lupus familiaris, Beagle, Artery
Summary of the method: (§1)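 Female beagles under isoflurane anesthesia; MAP by chronically implanted telemetry transducer/transmitter, IUP by urethral catheter, recorded simultaneously. Increasing iv doses given; maximal effect of each dose taken within 1 min of dosing. Doses giving 5 mmHg IUP rise (IUP ED5) and 20 mmHg MAP rise (MAP ED20) calculated, nmol/kg, mean ± SEM, n ≥ 4.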

Rattus norvegicus [2] = species on record: Rattus norvegicus; experiment: In vitro percent efficacy of compound was tested rat spleen; format: functional
Canis familiaris [3] = experiment: Dose corresponding to a 5 mmHg increase in Intraurethral pressure (IUP) was determined in vivo in isoflurane anesthetized female beagles; format: functional, Canis lupus familiaris, Beagle; summary of the method: as §1
[4] = biological target: T1, Alpha-1B adrenergic receptor (Mesocricetus auratus, UniProt P18841); experiment: Binding affinity towards hamster cloned Alpha-1B adrenergic receptor mean;value ranges from( 6.4 -14); set-up: species or system Cricetulus griseus
T1 sequence (P18841 whole entry): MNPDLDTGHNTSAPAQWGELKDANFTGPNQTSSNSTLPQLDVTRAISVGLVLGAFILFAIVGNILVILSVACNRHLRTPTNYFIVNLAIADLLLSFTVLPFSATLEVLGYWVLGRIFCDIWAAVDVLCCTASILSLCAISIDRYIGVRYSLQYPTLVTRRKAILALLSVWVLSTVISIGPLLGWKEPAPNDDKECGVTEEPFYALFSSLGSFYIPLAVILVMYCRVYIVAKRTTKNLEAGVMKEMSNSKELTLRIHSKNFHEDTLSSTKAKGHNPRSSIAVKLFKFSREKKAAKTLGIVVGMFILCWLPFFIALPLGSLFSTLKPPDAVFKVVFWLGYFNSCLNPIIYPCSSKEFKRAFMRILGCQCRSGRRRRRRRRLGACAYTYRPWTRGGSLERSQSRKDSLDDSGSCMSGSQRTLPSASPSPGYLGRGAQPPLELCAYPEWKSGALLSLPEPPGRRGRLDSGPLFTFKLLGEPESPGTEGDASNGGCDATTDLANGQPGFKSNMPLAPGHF

[5] = biological target: T2, Alpha-1B adrenergic receptor (Rattus norvegicus, UniProt P15823); experiment: Effective concentration in vitro against rat spleen Alpha-1B adrenergic receptor indicates EC50 < 15% at a concentration of 10 uM; format: tissue-based
T2 sequence (P15823 whole entry): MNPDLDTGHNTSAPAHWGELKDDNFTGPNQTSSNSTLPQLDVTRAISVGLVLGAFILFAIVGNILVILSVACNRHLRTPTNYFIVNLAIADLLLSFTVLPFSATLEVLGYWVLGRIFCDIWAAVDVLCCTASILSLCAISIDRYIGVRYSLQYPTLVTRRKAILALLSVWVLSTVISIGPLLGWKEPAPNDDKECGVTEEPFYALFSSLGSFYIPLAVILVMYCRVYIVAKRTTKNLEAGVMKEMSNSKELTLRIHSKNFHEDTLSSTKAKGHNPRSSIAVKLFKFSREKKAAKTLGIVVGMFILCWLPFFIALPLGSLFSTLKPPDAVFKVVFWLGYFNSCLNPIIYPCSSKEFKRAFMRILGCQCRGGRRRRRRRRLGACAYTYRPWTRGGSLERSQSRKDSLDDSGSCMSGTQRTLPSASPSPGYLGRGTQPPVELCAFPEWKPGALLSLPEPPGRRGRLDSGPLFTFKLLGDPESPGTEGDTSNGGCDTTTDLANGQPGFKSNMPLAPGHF

[6] = biological target: T3, Alpha-1D adrenergic receptor (Rattus norvegicus, UniProt P23944); experiment: Effective concentration in vitro against rat aorta Alpha-1D adrenergic receptor;* indicates EC50 < 15% at a concentration of 10 uM; format: tissue-based
T3 sequence (P23944 whole entry): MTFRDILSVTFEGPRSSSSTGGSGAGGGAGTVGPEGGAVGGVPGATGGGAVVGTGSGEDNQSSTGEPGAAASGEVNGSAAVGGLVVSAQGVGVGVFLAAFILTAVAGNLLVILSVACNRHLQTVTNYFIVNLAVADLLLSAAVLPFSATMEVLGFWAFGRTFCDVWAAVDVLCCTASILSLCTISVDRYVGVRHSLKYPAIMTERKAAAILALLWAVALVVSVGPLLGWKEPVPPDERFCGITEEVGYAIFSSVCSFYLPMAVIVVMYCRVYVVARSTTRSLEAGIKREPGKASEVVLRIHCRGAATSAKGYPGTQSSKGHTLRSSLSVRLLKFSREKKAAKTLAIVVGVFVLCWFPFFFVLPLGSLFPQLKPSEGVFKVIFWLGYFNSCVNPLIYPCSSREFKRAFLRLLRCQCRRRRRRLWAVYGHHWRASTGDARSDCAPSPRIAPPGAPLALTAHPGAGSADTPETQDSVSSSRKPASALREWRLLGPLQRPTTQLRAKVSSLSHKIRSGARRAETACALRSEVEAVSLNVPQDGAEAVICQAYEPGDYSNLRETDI

Rattus norvegicus [7] = species on record: Rattus norvegicus; experiment: (§2) In vitro percent efficacy of compound was tested in rat aorta; format: functional
[8] = biological target: T4, Alpha-1A adrenergic receptor (Rattus norvegicus, UniProt P43140); experiment: Binding affinity towards rat submaxillary gland Alpha-1 adrenergic receptor; value ranges from (6.2 - 15)
T4 sequence (P43140 whole entry): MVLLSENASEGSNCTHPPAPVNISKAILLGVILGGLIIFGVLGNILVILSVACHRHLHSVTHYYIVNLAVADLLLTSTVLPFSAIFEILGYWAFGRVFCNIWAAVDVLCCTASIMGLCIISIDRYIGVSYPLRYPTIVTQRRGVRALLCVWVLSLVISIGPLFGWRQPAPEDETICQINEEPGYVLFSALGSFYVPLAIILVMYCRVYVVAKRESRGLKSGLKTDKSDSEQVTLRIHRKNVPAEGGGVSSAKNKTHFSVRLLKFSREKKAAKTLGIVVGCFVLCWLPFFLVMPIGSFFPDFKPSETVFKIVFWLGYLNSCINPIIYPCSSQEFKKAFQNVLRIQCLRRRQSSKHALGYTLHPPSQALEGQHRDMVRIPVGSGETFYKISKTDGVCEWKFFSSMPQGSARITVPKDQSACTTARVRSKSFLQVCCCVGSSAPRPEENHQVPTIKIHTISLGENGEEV

[9] = biological target: T3, Alpha-1D adrenergic receptor; experiment: Binding affinity towards rat cloned Alpha-1D adrenergic receptor; value ranges from (5.5 -13)
[10] = biological target: T4, Alpha-1A adrenergic receptor; experiment: Binding affinity towards rat submaxillary gland Alpha-1 adrenergic receptor; value ranges from (0.12 - 0.15)
[11] = biological target: T2, Alpha-1B adrenergic receptor; experiment: Antagonistic activity against Alpha-1B adrenergic receptor determined using phenylephrine challenge in rat spleen isolated tissues.; format: functional, tissue-based; settings: read-out: pA2 (converted)
[12] = biological target: T3, Alpha-1D adrenergic receptor; experiment: Antagonistic activity against Alpha-1D adrenergic receptor determined using phenylephrine challenge in rat aorta isolated tissues.; format: functional, tissue-based; settings: read-out: pA2 (converted)
[13] = biological target: T5, Alpha-1B adrenergic receptor (Rattus norvegicus) (UniProt P15823); experiment: Effective concentration in vitro against rat spleen Alpha-1B adrenergic receptor (EC50 < 15%) at a concentration of 10 uM; NA is not active; format: tissue-based
T5 sequence (whole entry): T2 sequence (P15823 whole entry)

[14] = biological target: T1, Alpha-1B adrenergic receptor; experiment: Binding affinity towards hamster cloned Alpha-1B adrenergic receptor; value ranges from (2.0 -4.4); set-up: species or system Cricetulus griseus
[15] = biological target: T3, Alpha-1D adrenergic receptor; experiment: Binding affinity towards rat cloned Alpha-1D adrenergic receptor; value ranges from (1.3 -1.6)
Rattus norvegicus [16] = species on record: Rattus norvegicus; experiment: as §2; format: functional; remark: listed apart in the source
Summary of the method: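 Isolated tissue contraction: agonist dose–response curves run in rat aorta (α1D) and rat spleen (α1B). Efficacy is the percent response relative to phenylephrine. EC50 is taken as the dose contracting the tissue 50%. Data reported ± SEM.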

[17] = biological target: T4, Alpha-1A adrenergic receptor; experiment: Binding affinity towards rat submaxillary gland Alpha-1 adrenergic receptor; value ranges from (1.6 -2.5)
Rattus norvegicus [18] = species on record: Rattus norvegicus; experiment: In vitro percent efficacy of compound was tested in rat spleen; format: functional
[19] = biological target: T3, Alpha-1D adrenergic receptor; experiment: Binding affinity towards rat cloned Alpha-1D adrenergic receptor; value ranges from (1.5 - 1.9)
[20] = biological target: T1, Alpha-1B adrenergic receptor; experiment: Binding affinity towards hamster cloned Alpha-1B adrenergic receptor; value ranges from (6.2 -7.7); set-up: species or system Cricetulus griseus

| Compound | Efficacy (Oryctolagus cuniculus) [%] | ED20 (Canis familiaris [1]) [nM/kg] | ED5 (Canis familiaris [3]) [nM/kg] | EC50 [5] [µM] | EC50 [6] [µM] | Efficacy (Rattus norvegicus [7]) [%] | also measured |
| --- | --- | --- | --- | --- | --- | --- | --- |
| C[C@H](N)[C@H](O)c1ccccc1 [(1R,2S)-PHENYLPROPANOLAMINE] | 68 | 330 | 1100 | 280 | 58 | 91 | Efficacy (Rattus norvegicus [2]): 34%; Ki [4]: 9.6 µM; Ki [8]: 9.8 µM; Ki [9]: 8.4 µM |
| CCS(=O)(=O)Nc1cccc(Cc2c[nH]cn2)c1 | 80 | 80 | 12 |  |  |  | Ki [10]: 140 nM; Kb [11]: 3.98 µM; Kb [12]: 631 nM; NA [13]: inactive |
| CS(=O)(=O)Nc1c(O)ccc2c1CCCC2C1=NCCN1 (stereo not drawn) | 88 | 0.27 | 0.16 |  |  |  | Ki [14]: 2900 nM; Ki [15]: 1500 nM; Efficacy (Rattus norvegicus [16]): 100% |
| COc1ccc(OC)c(C(O)CN)c1 (stereo not drawn) [DESGLYMIDODRINE] | 133 | 250 | 205 | 85 | 1.9 | 106 | Ki [17]: 2000 nM; Efficacy (Rattus norvegicus [18]): 68%; Ki [19]: 1700 nM; Ki [20]: 6.9 µM |
